Source: ChEMBL document CHEMBL1135691, “Synthesis of novel N-1 (allyloxymethyl) analogues of 6-benzyl-1-(ethoxymethyl)-5-isopropyluracil (MKC-442, emivirine) with improved activity against HIV-1 and its mutants” (J Med Chem, 2002)
Values joined by “and” are separate entries in the source; they are usually repeats but may differ in a detail not shown here. Equal values may be shown once. Where a name gives a salt, the structure may show the parent alone.

Columns and labels:
[1] = system: Human immunodeficiency virus 1; assay: (§1) Effective concentration required to achieve 50% inhibition of HIV-1 multiplication in MT-4-infected Y181C strain; assay type: functional; details: read-out: ED50 (the source's name)
Outline: (§2)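 NNRTI-resistant HIV-1 strains infected MT-4 cells at 0.005 MOI. Cells were cultured with serial compound dilutions in RPMI 1640 with 10% heat-inactivated FCS and antibiotics for 6 days, alongside infected and uninfected no-compound controls. Viral expression was quantified indirectly by MTT assay. EC50 was interpolated from percent-inhibition versus concentration plots. Values are means of three separate experiments.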

MT4 = assay: (§3) Cytotoxic dose required to reduce the viability of normal uninfected MT-4 cells by 50%; assay type: functional, Homo sapiens; details: read-out: CD50 (the source's name)
[2] = Selective index (CD50 compared to ED50 against HIV-1 IIIB strain).; assay type: functional
Outline: (§4)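 Ratio of CD50 to ED50. Both values come from 6-day MT-4 MTT assays: uninfected cultures for cytotoxicity, and cultures infected at MOI 0.005 with the named wild-type strain for antiviral effect. Each value was interpolated from inhibition–concentration plots and is the mean of three experiments.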

[3] = system: Human immunodeficiency virus 1; assay: Inhibition of HIV-1 IIIB replication in MT-4-infected wild type cells.; assay type: functional; details: read-out: ED50 (the source's name)
Outline: (§5)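 MT-4 cells infected with wild-type HIV-1 (IIIB, H9-propagated stock, or HxB2 clone) at MOI 0.005 and cultured 6 days in RPMI 1640 with 10% heat-inactivated FCS and compound dilutions. Infected and uninfected controls without compound run in parallel. Virus expression measured indirectly by MTT. EC50 interpolated from inhibition–concentration plots. Mean of three experiments.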

[4] = system: Human immunodeficiency virus 1; assay: Effective concentration required to achieve 50% inhibition of HIV-1 multiplication in MT-4-infected Y181C+K103N strain; assay type: functional; details: read-out: ED50 (the source's name); outline: as §2
[5] = system: Human immunodeficiency virus 1; assay: Effective concentration required to achieve 50% inhibition of HIV-1 multiplication in MT-4-infected wild type cells; assay type: functional; details: read-out: ED50 (the source's name); outline: as §5
[6] = system: Human immunodeficiency virus 1; assay: Effective concentration required to achieve 50% inhibition of HIV-1 multiplication in MT-4-infected K103N strain; assay type: functional; details: read-out: ED50 (the source's name); outline: as §2
[7] = (§6) Selective index as the ratio of CD50 to that of ED50 against HIV-1 HxB2 strain.; assay type: functional; outline: as §4
[8] = system: Human immunodeficiency virus 1; assay: as §1; assay type: functional; details: read-out: ED50 (the source's name); outline: as §2; remark: listed apart in the source
[9] = Selective index as the ratio of CD50 to that of ED50 against HIV-1 IIIB strain.; outline: as §4
[10] = as §6; outline: as §4
[11] = as §3; assay type: cell-based, MT4; details: human, read-out: CD50 (the source's name)

Row | Compound | EC50 [1] [nM] | CC50 (MT4; Homo sapiens, MT4) [nM] | SI [2] | EC50 [3] [nM] | EC50 [4] [nM] | EC50 [5] [nM] | EC50 [6] [nM] | SI [7] | EC50 [8] [nM] | CC50 (MT4) | SI [9] | SI [10] | CC50 [11] [nM]
1 | C=C(C)COCn1c(Cc2cc(C)cc(C)c2)c(C(C)C)c(=O)[nH]c1=O | 15000 | > 100000 | > 667000 | 0.15 | 26000 | – | – | – | – | – | – | – | –
2 | C=CCOCn1c(Cc2ccccc2)c(C(C)C)c(=O)[nH]c1=O | 100000 | > 100000 | > 25000 | 4 | > 100000 | 3 | 900 | > 33300 | 3300 | – | – | – | –
3 | O=C1Nc2ccc(Cl)cc2[C@@](C#CC2CC2)(C(F)(F)F)O1 [EFAVIRENZ] | – | > 100000 | – | 10 | 2700 | 40 | 350 | – | 40 | – | – | – | –
4 | C=CCOCn1c(Cc2cccc3ccccc23)c(CC)c(=O)[nH]c1=O | – | 32000 | 32 | 1000 | – | – | – | – | – | – | – | – | –
5 | C#CCOCn1c(Cc2ccccc2)c(C(C)C)c(=O)[nH]c1=O | > 100000 | > 100000 | > 14300 | 7 | > 100000 | – | – | – | – | – | – | – | –
6 | CC(C)=CCOCn1c(Cc2cc(C)cc(C)c2)c(C(C)C)c(=O)[nH]c1=O | 19000 | > 100000 | > 500000 | 0.2 | 28000 | – | – | – | – | – | – | – | –
7 | Cc1ccnc2c1NC(=O)c1cccnc1N2C1CC1 [NEVIRAPINE] | > 100000 | > 100000 | > 263 | 380 | > 100000 | 570 | 4300 | > 175 | 22000 | – | – | – | –
8 | C=CCOCn1c(Cc2cc(C)cc(C)c2)c(CC)c(=O)[nH]c1=O | 320 | 100000 | 25000 | 4 | 10000 | 0.02 | 20 | > 5e+06 | 70 | > 100000 nM | – | – | –
9 | C=CCOCn1c(Cc2cc(C)cc(C)c2)c(C(C)C)c(=O)[nH]c1=O | > 100000 | 30000 | 150000 | 0.2 | > 100000 | – | – | – | – | – | – | – | –
10 | CCc1c(Cc2cccc3ccccc23)n(COCC=C(C)C)c(=O)[nH]c1=O | – | > 100000 | > 333 | 300 | – | – | – | – | – | – | – | – | –
11 | C=C(C)COCn1c(Cc2cc(C)cc(C)c2)c(CC)c(=O)[nH]c1=O | 360 | > 100000 | > 40000 | 2.5 | 28000 | 8 | 2200 | > 12500 | 4000 | – | – | – | –
12 | C=C(C)COCn1c(Cc2ccccc2)c(C(C)C)c(=O)[nH]c1=O | > 100000 | – | – | 280 | > 100000 | 50 | > 100000 | – | > 100000 | 40000 nM and > 100000 nM | 142 | > 2000 | –
13 | C=C(C)COCn1c(Cc2cccc3ccccc23)c(CC)c(=O)[nH]c1=O | – | 35000 | 35 | 1000 | – | – | – | – | – | – | – | – | –
14 | CC(C)=CCOCn1c(Cc2ccccc2)c(C(C)C)c(=O)[nH]c1=O | > 100000 | 34000 | 1070 | 30 | > 100000 | 30 | 3800 | 1120 | > 100000 | – | – | – | 32000
15 | C#CCOCn1c(Cc2cc(C)cc(C)c2)c(CC)c(=O)[nH]c1=O | > 100000 | > 100000 | > 33300 | 3 | 3000 | – | – | – | – | – | – | – | –
16 | CC(C)Nc1cccnc1N1CCN(C(=O)c2cc3cc(NS(C)(=O)=O)ccc3[nH]2)CC1 [DELAVIRDINE MESYLATE] | > 100000 | 42000 | 700 | 60 | > 100000 | 190 | 3000 | > 221 | 4500 | > 42000 nM | – | – | –
17 | CCc1c(Cc2cc(C)cc(C)c2)n(COCC=C(C)C)c(=O)[nH]c1=O | 340 | 36000 | 120000 | 0.3 | > 100000 | 0.02 | 90 | 3.03e+06 | 450 | 61000 nM | – | – | –
